In the RNAGym collection of RNA variant scans (doi:10.1002/anie.201605470) one finds self-cleavage data, which are given here for 49 variants.

The chains are these.
B1: Osa-1-4 twister ribozyme (parent)
chain: CCGCCUAACACUGCCAAUGCCGGUCCCAAGCCCGGAUAAAAGUGGAGGGGGCGG

Variants of B1 are the subject of this series. As to the kind of experiment: self-cleavage, relative activity (ratio to wild type); higher = more cleavage; co-transcriptional. The procedure, abridged:
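A DNA template for a 54-nucleotide Oryza sativa twister ribozyme was synthesised with 97 % wild-type base and 1 % of each other base at the 48 positions downstream of the cleavage site. It was transcribed in vitro for 2 h at 37 °C, allowing co-transcriptional self-cleavage, then reverse-transcribed with a template-switching oligonucleotide, PCR-amplified and deep-sequenced. Cleavage status was scored from reads with or without upstream sequence. Relative activity is fraction cleaved normalised to wild type.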
As to CCGCCUAACACUGCCAAUGCCGGCCCCAAGCCCGGAUAAAUGUGGAGGGGGCGG [A41U U24C], the self-cleavage was 0.27. Consider CCGCCUAACACUGCCAAUGCCGGUCCCAAGCUCGGAUAAAUGUGGAGGGGGCGG [A41U C32U], for which the self-cleavage was determined as 0.17. The result for CCGCCUAACACUGCCAAUGCCGGUCCCAAGCACGGAUAAAUGUGGAGGGGGCGG [A41U C32A] reads 0.1. Regarding CCGCCUAACACUGCCAAUGCCGGUCCCAAGCGCGGAUAAAUGUGGAGGGGGCGG [A41U C32G], the self-cleavage is 0.18. As for CCGCCUAACACUGCCAAUGCCGGUCCCAAGCCCUGAUAAAUGUGGAGGGGGCGG [A41U G34U], the self-cleavage was 0.74. The value for CCGCCUAACACUGCCAAUGCCGGUCCCAAGCCCCGAUAAAUGUGGAGGGGGCGG [A41U G34C] was 0.47.

For the variant CCGCCUAACACUGCCAAUGCCGGUCCCAAGCCCAGAUAAAUGUGGAGGGGGCGG [A41U G34A], the self-cleavage came to 0.82. CCGCCUAACACUGCCAAUGCCGGUCCCAAGCCCGGAUAAAUGUGGAGGAGGCGG [A41U G49A]: the self-cleavage turned out to be 0.14. The result for CCGCCUAACACUGCCAAUGCCGGUCCCAAGCCCGGAUAAAUGUGGAGGCGGCGG [A41U G49C] reads 0.07; that for CCGCCUAACACUGCCAAUGCCGGUCCCAAGCCCGGAUAAAUGUGGAGGUGGCGG [A41U G49U], 0.13; that for CCGCCUAACACUGCCAACGCCGGUCCCAAGCCCGGAUAAAUGUGGAGGGGGCGG [A41U U18C], 0.93. Take CCGCCUAACACUGCCAAGGCCGGUCCCAAGCCCGGAUAAAUGUGGAGGGGGCGG [A41U U18G]: the self-cleavage was 0.86. The value for CCGCCUAACACUGCCAAAGCCGGUCCCAAGCCCGGAUAAAUGUGGAGGGGGCGG [A41U U18A] was 0.92; that for CCGCCUAACACUGCCAAUGCCGGUCCCAAGCCCGGAUAAAAAUGGAGGGGACGG [G42A G51A] was 0.28; that for CCGCCUAACACUGCCAAUGCCGGUCCCAAGCCCGGAUAAAUGUGGAGGGGGUGG [A41U C52U] was 1.04. Take CCGCCUAACACUGCCAAUGCCGGUCCCAAGCCCGGAUAAAUGUGGAGGGGGGGG [A41U C52G]: the self-cleavage amounted to 1.05.

As to CCGCCUAACACUGCCAAUGCCGGUCCCAAGCCCGGAUAAAUGUGGAGGGGGAGG [A41U C52A], the self-cleavage is 1.02. Consider CCGCCUAACACUGCCAAUGCCGGUCCCAAGCCCGGAUAAAUGUGAAGGGGGCGG [A41U G45A], for which the self-cleavage amounted to 0.25.

As for CCGCCUAACACUGCCAAUGCCGGUCCCAAGCCCGGAUAAAUGUGCAGGGGGCGG [A41U G45C], the self-cleavage came out at 0.06.

On to CCGCCUAACACUGCCAAUGCCGGUCCCAAGCCCGGAUAAAUGUGUAGGGGGCGG [A41U G45U], for which the self-cleavage was 0.12. CCGCCUAACACUGCCAAUGCCGGUCCCAAGCCCGGAUAAAUGUGGAGGGAGCGG [A41U G50A]: the self-cleavage stood at 0.6. In the case of CCGCCUAACACUGCCAAUGCCGGUCCCAAGCCCGGAUAAAUGUGGAGGGUGCGG [A41U G50U], the self-cleavage worked out at 1.03. Consider CCGCCUAACACUGCCAAUGCCGGUCCCAAGCCCGGAUAAAUGUGGAGGGCGCGG [A41U G50C], for which the self-cleavage was 0.99.

Consider CCGCCUAACACUGCCAAUGCCGGUCCCAAGCCCGGAUAAAAAUGGAGGGCGCGG [G42A G50C], for which the self-cleavage amounted to 0.64. Take CCGCCUAACACUGCCAAUGCCGGUCCCAAGCCCGGAUAAAAAUGGAGGGUGCGG [G42A G50U]: the self-cleavage came out at 0.83. Regarding CCGCCUAACACUGCCAAUGCCGGUCCCAAGCCCGGAUAAAAAUGGAGGGAGCGG [G42A G50A], the self-cleavage is 0.45.

On to CCGCCUAACACUGCCAAUGCCGGUCCCAAGUCCGGAUAAAUGUGGAGGGGGCGG [A41U C31U], for which the self-cleavage was 0.94. Take CCGCCUAACACUGCCAAUGCCGGUCCCAAGGCCGGAUAAAUGUGGAGGGGGCGG [A41U C31G]: the self-cleavage came out at 0.13.

Regarding CCGCCUAACACUGCCAAUGCCGGUCCCAAGCCCGGAUAAAAAUGGAGGUGGCGG [G42A G49U], the self-cleavage amounted to 0.06.

For CCGCCUAACACUGCCAAUGCCGGUCCCAAGCCCGGAUAAAAAUGGAGGCGGCGG [G42A G49C], the self-cleavage amounted to 0.07. For CCGCCUAACACUGCCAAUGCCGGUCCCAAGCCCGGAUAAAAAUGGAGGAGGCGG [G42A G49A], the self-cleavage was found to be 0.07. Consider CCGCCUAACACUGCCAAUGCCGGUCCCAAGCCCGCAUAAAUGUGGAGGGGGCGG [A41U G35C], for which the self-cleavage came to 0.77. Turning to CCGCCUAACACUGCCAAUGCCGGUCCCAAGCCCGUAUAAAUGUGGAGGGGGCGG [A41U G35U], the self-cleavage was found to be 0.87. For the variant CCGCCUAACACUGCCAAUGCCGGUCCCAAGCCCGAAUAAAUGUGGAGGGGGCGG [A41U G35A], the self-cleavage stood at 0.83. The result for CCGCCUAACACUGCCAAUGCCGGUCCCAACCCCGGAUAAAUGUGGAGGGGGCGG [A41U G30C] reads 0.04; that for CCGCCUAACACUGCCAAUGCCGGUCCCAAUCCCGGAUAAAUGUGGAGGGGGCGG [A41U G30U], 0.04; that for CCGCCUAACACUGCCAAUGCCGGUCCCAAACCCGGAUAAAUGUGGAGGGGGCGG [A41U G30A], 0.06. CCGCCUAACACUGCCAAUGCCGGUCCCAAGCCCGGAUAAAAAUGUAGGGGGCGG [G42A G45U]: the self-cleavage is 0.05. In the case of CCGCCUAACACUGCCAAUGCCGGUCCCAAGCCCGGAUAAAAAUGCAGGGGGCGG [G42A G45C], the self-cleavage was found to be 0.05. As to CCGCCUAACACUGCCAAUGCCGGUCCCAAGCCCGGAUAAAAAUGAAGGGGGCGG [G42A G45A], the self-cleavage was 0.08. As for CCGCCUAACACUGCCAAUGCCGGUCCCAAGCCCGGAUAAAAAUUGAGGGGGCGG [G42A G44U], the self-cleavage is 0.31.

Consider CCGCCUAACACUGCCAAUGCCGGUCCCAAGCCCGGAUAAAAAUCGAGGGGGCGG [G42A G44C], for which the self-cleavage was 0.57. The result for CCGCCUAACACUGCCAAUGCCGGUCCCAAGCCCGGAUAAAAAUAGAGGGGGCGG [G42A G44A] reads 0.5; that for CCGCCUAACACUGCCAAUGCCGGUCCCAAGCCCGGAUAAAAAUGGAAGGGGCGG [G42A G47A], 0.08; that for CCGCCUAACACUGCCAAUGCCGGUCCCAAGCCCGGAUAAAAAUGGACGGGGCGG [G42A G47C], 0.07. The result for CCGCCUAACACUGCCAAUGCCGGUCCCAAGCCCGGAUAAAAAUGGAUGGGGCGG [G42A G47U] reads 0.07; that for CCGCCUAACACUGCCAAUGCCGGUCCCAAGCCCGGAUAAAAAUGGAGUGGGCGG [G42A G48U], 0.05; that for CCGCCUAACACUGCCAAUGCCGGUCCCAAGCCCGGAUAAAAAUGGAGCGGGCGG [G42A G48C], 0.06. As for CCGCCUAACACUGCCAAUGCCGGUCCCAAGCCCGGAUAAAAAUGGAGAGGGCGG [G42A G48A], the self-cleavage came out at 0.06.
